Laboratory results taken from ChEMBL document CHEMBL1124641, “Synthesis and antiinflammatory and analgesic activity of 5-aroyl-6-(methylthio)-1,2-dihydro-3H-pyrrolo[1,2-a]pyrrole-1-ca rboxyl ic acids and 1-methyl-4-(methylthio)-5-aroylpyrrole-2-acetic acids” (J Med Chem, 1989).

Columns and labels:
Rattus norvegicus [1] = assay: Antiinflammatory activity assessed by inhibition of carrageenan-induced edema in rats […]; type: functional
Mus musculus = assay: Analgesic activity was assessed from the ability to inhibit phenylquinone-induced writhing in mouse […]; type: functional
Outline: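 Mouse phenylquinone-induced writhing screen. Potency is expressed relative to aspirin (aspirin = 1), with 95% confidence limits where given.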

[2] = Therapeutic ratio of MED GI erosion to that of ED30 of rat paw; type: ADME
Outline: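 Ratio derived as the gastrointestinal erosion minimum effective dose divided by the ED30 from the carrageenan rat paw assay. The erosion dose (mg/kg per day) comes from a 7-day chronic dosing assay in rats.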

Rattus norvegicus [3] = species: Rattus norvegicus; assay: Chronic gastrointestinal erosive activity in rats; type: functional; settings: read-out: MED
Outline: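 Chronic 7-day gastrointestinal erosion assay in rats with daily dosing. The read-out is the minimum effective dose for erosion (mg/kg per day), with 15 rats where stated.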

What does the source list for `CSc1ccc(C(=O)c2c(SC)cc3n2CCC3C(=O)O)cc1` (stereo unspecified)?
ED30 (Rattus norvegicus [1]): 10 mg/kg; ED50 (Mus musculus): 50 mg/kg

Which ED30 (Rattus norvegicus [1]) does the source give for `CSc1cc(CC(=O)O)n(C)c1C(=O)c1ccc(Cl)cc1` here?
Its ED30 is 1.5 mg/kg.

What about the ED50 (Mus musculus) of the same molecule?
Its ED50 is 56 mg/kg.

For `CSc1cc2n(c1C(=O)c1ccc(C)cc1)CCC2C(=O)O` (stereo unspecified), which selectivity ratio [2] is on record?
Its selectivity ratio is 4.

And the minimal effective dose (Rattus norvegicus [3])?
The minimal effective dose was 19 mg/kg.

Which ED30 (Rattus norvegicus [1]) does the source give for `CSc1cc2n(c1C(=O)c1ccc(C3CCCCC3)cc1)CCC2C(=O)O` (stereo unspecified) here?
The ED30 was less than 1 mg/kg.

And the ED50 (Mus musculus)?
Its ED50 is less than 3 mg/kg.

For `CSc1cc(CC(=O)O)n(C)c1C(=O)c1ccccc1`, which ED30 (Rattus norvegicus [1]) is on record?
Its ED30 is 1 mg/kg.

And the ED50 (Mus musculus)?
The ED50 was greater than 11 mg/kg.

With `COc1ccc2cc([C@H](C)C(=O)O)ccc2c1` [NAPROXEN] as the molecule, how does the selectivity ratio [2] read?
The selectivity ratio was 22.

What about the minimal effective dose (Rattus norvegicus [3]) of the same molecule?
The minimal effective dose was 30 mg/kg/day.

Which ED50 (Mus musculus) does the source give for `CC(=O)Oc1ccccc1C(=O)O` [ASPIRIN] here?
The ED50 was 70 mg/kg.

With `CSc1cc2n(c1C(=O)c1ccc(C(F)(F)F)cc1)CCC2C(=O)O` (stereo unspecified) as the molecule, how does the ED30 (Rattus norvegicus [1]) read?
Its ED30 is 15 mg/kg.

What about the ED50 (Mus musculus) of the same molecule?
The ED50 was 50 mg/kg.

For `CSc1cc(CC(=O)O)n(C)c1C(=O)c1ccc(F)cc1`, which ED30 (Rattus norvegicus [1]) is on record?
The ED30 was 0.5 mg/kg.

And the ED50 (Mus musculus)?
Its ED50 is 37 mg/kg.

With `CSc1cc2n(c1C(=O)c1ccc(C3CC3)cc1)CCC2C(=O)O` (stereo unspecified) as the molecule, how does the ED30 (Rattus norvegicus [1]) read?
The ED30 was 13 mg/kg.

What about the ED50 (Mus musculus) of the same molecule?
The ED50 was 25 mg/kg.

With `CCCCC1C(=O)N(c2ccccc2)N(c2ccccc2)C1=O` [PHENYLBUTAZONE] as the molecule, how does the ED30 (Rattus norvegicus [1]) read?
Its ED30 is 15 mg/kg.

Which selectivity ratio [2] does the source give for `CSc1cc(CC(=O)O)n(C)c1C(=O)c1ccc(C)cc1` here?
The selectivity ratio was greater than 4.5.

What about the minimal effective dose (Rattus norvegicus [3]) of the same molecule?
Its minimal effective dose is greater than 45 mg/kg.

For `CCCc1ccc(C(=O)c2c(SC)cc(CC(=O)O)n2C)cc1`, which ED30 (Rattus norvegicus [1]) is on record?
The ED30 was 0.2 mg/kg.

What about the ED50 (Mus musculus) of the same molecule?
Its ED50 is 5 mg/kg.

For `CCc1ccc(C(=O)c2c(SC)cc3n2CCC3C(=O)O)cc1` (stereo unspecified), which ED30 (Rattus norvegicus [1]) is on record?
The ED30 was 16 mg/kg.

And the ED50 (Mus musculus)?
The ED50 was 70 mg/kg.

With `CSc1cc2n(c1C(=O)c1ccc(F)cc1)CCC2C(=O)O` (stereo unspecified) as the molecule, how does the ED30 (Rattus norvegicus [1]) read?
The ED30 was less than 10 mg/kg.

And the ED50 (Mus musculus)?
Its ED50 is 60 mg/kg.

With `C=Cc1ccc(C(=O)c2c(SC)cc3n2CCC3C(=O)O)cc1` (stereo unspecified) as the molecule, how does the ED30 (Rattus norvegicus [1]) read?
The ED30 was 16 mg/kg.

What about the ED50 (Mus musculus) of the same molecule?
Its ED50 is 38 mg/kg.

Which results are given for `O=C(c1ccccc1)c1ccc2n1CCC2C(=O)O` (stereo unspecified) [KETOROLAC]?
selectivity ratio [2]: 18; minimal effective dose (Rattus norvegicus [3]): 5 mg/kg

What does the source list for `CSc1cc2n(c1C(=O)c1ccc(Cl)cc1)CCC2C(=O)O` (stereo unspecified)?
selectivity ratio [2]: 3.5; minimal effective dose (Rattus norvegicus [3]): 1.5 mg/kg

For `CSc1cc(CC(=O)O)n(C)c1C(=O)c1ccc(C2CC2)cc1`, which ED30 (Rattus norvegicus [1]) is on record?
The ED30 was 10 mg/kg.

And the ED50 (Mus musculus)?
Its ED50 is 30 mg/kg.

With `Cc1cc(CC(=O)O)n(C)c1C(=O)c1ccc(Cl)cc1` [ZOMEPIRAC] as the molecule, how does the selectivity ratio [2] read?
The selectivity ratio was 17.

And the minimal effective dose (Rattus norvegicus [3])?
The minimal effective dose was 10 mg/kg.

What does the source list for `CCCc1ccc(C(=O)c2c(SC)cc3n2CCC3C(=O)O)cc1` (stereo unspecified)?
ED30 (Rattus norvegicus [1]): 2.5 mg/kg; ED50 (Mus musculus): 7 mg/kg

With `CS(=O)(=O)c1cc2n(c1C(=O)c1ccc(Br)cc1)CCC2C(=O)O` (stereo unspecified) as the molecule, how does the ED30 (Rattus norvegicus [1]) read?
The ED30 was less than 1 mg/kg.

With `CSc1cc2n(c1C(=O)c1ccc(OC(C)C)cc1)CCC2C(=O)O` (stereo unspecified) as the molecule, how does the ED30 (Rattus norvegicus [1]) read?
The ED30 was less than 1 mg/kg.

What about the ED50 (Mus musculus) of the same molecule?
The ED50 was 1 mg/kg.

Which results are given for `CSc1cc2n(c1C(=O)c1ccc(Br)cc1)CCC2C(=O)O` (stereo unspecified)?
ED30 (Rattus norvegicus [1]): 26 mg/kg; ED50 (Mus musculus): < 9 mg/kg

Which results are given for `CCOc1ccc(C(=O)c2c(SC)cc(CC(=O)O)n2C)cc1`?
ED30 (Rattus norvegicus [1]): 3.6 mg/kg; ED50 (Mus musculus): 6 mg/kg

Which results are given for `CCOc1ccc(C(=O)c2c(SC)cc3n2CCC3C(=O)O)cc1` (stereo unspecified)?
ED30 (Rattus norvegicus [1]): 4 mg/kg; ED50 (Mus musculus): < 13 mg/kg

Which results are given for `COc1ccc(C(=O)c2c(SC)cc3n2CCC3C(=O)O)cc1` (stereo unspecified)?
ED30 (Rattus norvegicus [1]): < 10 mg/kg; ED50 (Mus musculus): 50 mg/kg
